Results on six compounds are retold here after ChEMBL document CHEMBL4321807, “Cyanine-Gemcitabine Conjugates as Targeted Theranostic Agents for Glioblastoma Tumor Cells” (J Med Chem, 2019).

Calls of active or inactive are those of the source. The calls are words filed in the database; no cut-off is given here.

The nature of series [1]: Drug localization in mitochondria of human U87 cells at 20 uM incubated for 45 mins by Mitotracker staining-based confocal fluorescence microscopy. Format: ADME. To be noted: u-87mg atcc, 0.75 h. In short, it runs like this: (§1)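 U87 cells seeded at 10 000/well in imaging chambers and left overnight. Exposed to 20 μM compound in FluoroBrite DMEM for 45 min at 37 °C, then washed with HBSS. Stained 15 min with LysoTracker (1:10 000) or MitoTracker (1:15 000), plus NucBlue nuclear stain. Imaged live by confocal microscopy at 60×, dye excited at 633 nm. Colocalization scored by Pearson's correlation coefficient.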

Series [2] concerns U-87 MG. The experiment in a line: Cytotoxicity against human U87 cells assessed as reduction in cell viability incubated for 72 hrs by AlamarBlue assay. In kind it is functional, cell-based, U-87MG ATCC.
Series [3] in a line: Drug localization in lysosome of human U87 cells at 20 uM incubated for 45 mins by Lysotracker staining-based confocal fluorescence microscopy. Format: ADME. The conditions noted are these: u-87mg atcc, 0.75 h. In short, it runs like this:
as §1

Series [4] is described as follows: Half life in mouse serum. Format: ADME, cell-free.
Series [5] deals with U-87 MG. The experiment in a line: Cytotoxicity against human U87 cells assessed as reduction in cell viability at 0.001 to 10 uM incubated for 72 hrs by AlamarBlue assay. To be noted: U-87MG ATCC. In kind it is functional, cell-based. The essentials: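 U87 cells, grown in DMEM/F12 with 10% FBS, seeded at 5000/well and left overnight. Compounds added in protein-free hybridoma medium (PFHM II) to final 0.001–10 μM and incubated 72 h at 37 °C. Viability read by AlamarBlue, 2 h, fluorescence Ex/Em 560/590 nm. IC50 taken relative to the lowest concentration beyond which no further cell death occurs.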

Take `CC1(C)C(/C=C/C2=C(SCCC(=O)Nc3ccn([C@@H]4O[C@H](CO)[C@@H](O)C4(F)F)c(=O)n3)C(=C/C=C3/N(CCCCS(=O)(=O)O)c4ccccc4C3(C)C)/CCC2)=[N+](CCCCS(=O)(=O)O)c2ccccc21.[Cl-]`: the Drug uptake result in series [1] and in series [3] was “Active” in each case. The 50% inhibitory concentration (IC50) in series [2] came out at 20.7 nM.
As for `CC1(C)C(/C=C/C2=C(Cl)C(=C/C=C3/N(CCCCCC(=O)O)c4ccccc4C3(C)C)/CCC2)=[N+](CCCCCC(=O)O)c2ccccc21.[Cl-]`, the Drug uptake result in series [1] and in series [3] was “Active” throughout. Moreover, the half-life in series [4] turned out to be 36 min.
Take `CC1(C)C(/C=C/C2=C(SCCC(=O)Nc3ccn([C@@H]4O[C@H](CO)[C@@H](O)C4(F)F)c(=O)n3)C(=C/C=C3/N(CCCCCC(=O)O)c4ccccc4C3(C)C)/CCC2)=[N+](CCCCS(=O)(=O)O)c2ccccc21.[Cl-]`: the Drug uptake entry in series [1] is “Not Active”.
Regarding `CC1(C)C(/C=C/C2=C(SCCC(=O)Nc3ccn([C@H]4C[C@H](O)[C@@H](CO)O4)c(=O)n3)C(=C/C=C3/N(CCCCS(=O)(=O)O)c4ccccc4C3(C)C)/CCC2)=[N+](CCCCS(=O)(=O)O)c2ccccc21`, the outcome in series [5] was Active.
For `CCCN1/C(=C/C=C2\CCCC(/C=C/C3=[N+](CCC)c4ccccc4C3(C)C)=C2SCCC(=O)Nc2ccn([C@@H]3O[C@H](CO)[C@@H](O)C3(F)F)c(=O)n2)C(C)(C)c2ccccc21.[Cl-]`, the Drug uptake entry in series [1] and in series [3] was “Active” each time.
On to `CCCN1/C(=C/C=C2\CCCC(/C=C/C3=[N+](CCC)c4ccccc4C3(C)C)=C2SCCC(=O)Nc2ccn([C@H]3C[C@H](O)[C@@H](CO)O3)c(=O)n2)C(C)(C)c2ccccc21`, for which the IC50 in series [2] came out at 3400 nM.
